Results on 25 compounds are retold here after ChEMBL document CHEMBL1123819, “Synthesis and antifungal activity of a series of novel 1,2-disubstituted propenones” (1987).

Each structure is given as a SMILES string. ≈ marks a conversion by molar mass, not a printed value. Where only a bound is given, the exact number is not on record here.

What all share (type): functional
For one test, the system named is Candida albicans. Put plainly: Antifungal activity against Candida albicans was determined in vitro. The procedure, abridged:
(§1)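 Broth microdilution in Sabouraud's glucose broth; MIC read as the fungistatic end point. Final inocula were 1 × 10^5 cells/mL for the yeast and 1 × 10^5 conidia/mL for the mould and the dermatophyte.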

A further test has as its system Trichophyton benhamiae. The experiment in a line: Antifungal activity against Trichophyton asteroides was determined in vitro. A digest of the protocol: as §1
For another test, the system named is Aspergillus fumigatus. Put plainly: Antifungal activity against Aspergillus fumigatus was determined in vitro. A digest of the protocol: as §1

Turning to `C=C(Cn1ccccc1=O)C(=O)c1ccc(OC)cc1`, the MIC against Candida albicans came to 25 µg/mL (≈ 92.8 µM); in the test with Trichophyton benhamiae it was 6.3 µg/mL (≈ 23.4 µM); with Aspergillus fumigatus, 100 µg/mL (≈ 371 µM).
For `C=C(Cn1cncn1)C(=O)c1ccc(-c2ccccc2)cc1` the same measures were 1.6 µg/mL (≈ 5.53 µM), 0.4 µg/mL (≈ 1.38 µM) and 12.5 µg/mL (≈ 43.2 µM).
The corresponding values for `C=C(C(=O)c1ccc(F)cc1)c1ccc(Cl)cc1Cl` are 3.1 µg/mL (≈ 10.5 µM), 0.4 µg/mL (≈ 1.36 µM) and 12.5 µg/mL (≈ 42.4 µM).
With `C=C(C(=O)c1ccc(OC)cc1)n1cncn1`, the figures for the minimum inhibitory concentration (MIC) in the test on Candida albicans, against Trichophyton benhamiae and in the test with Aspergillus fumigatus were 0.8 µg/mL (≈ 3.49 µM), 0.8 µg/mL (≈ 3.49 µM) and 12.5 µg/mL (≈ 54.5 µM), respectively.
For `C=C(C(=O)c1ccccc1)n1ccccc1=O`, the MIC in the test on Candida albicans amounted to 6.3 µg/mL (≈ 28 µM); with Trichophyton benhamiae, 1.6 µg/mL (≈ 7.1 µM); in the test on Aspergillus fumigatus it was 50 µg/mL (≈ 222 µM).
For `C=C(C(=O)c1ccc(Cl)cc1)n1c(=O)n(C)c2ccccc21` the same measures were 1.6 µg/mL (≈ 5.12 µM), 0.4 µg/mL (≈ 1.28 µM) and 1.6 µg/mL (≈ 5.12 µM).
On to `C=C(Cn1ccccc1=O)C(=O)c1ccc(-c2ccccc2)cc1`, for which the MIC against Candida albicans worked out at 6.3 µg/mL (≈ 20 µM); against Trichophyton benhamiae, 0.8 µg/mL (≈ 2.54 µM); with Aspergillus fumigatus it was 50 µg/mL (≈ 159 µM).
For `C=C(C(=O)c1ccc(Cl)cc1)n1c(O)nc2ccccc21` the same measures were 6.3 µg/mL (≈ 21.1 µM), 3.1 µg/mL (≈ 10.4 µM) and 12.5 µg/mL (≈ 41.8 µM).
The corresponding values for `C=C(C(=O)Nc1ccc(Cl)cc1)c1ccc(Cl)cc1Cl` are > 100 µg/mL, > 100 µg/mL and > 100 µg/mL.
For `C=C(C(=O)c1ccc(Cl)cc1)N1CC(=O)N=CC1=O` the same measures were 12.5 µg/mL (≈ 45.2 µM), 12.5 µg/mL (≈ 45.2 µM) and > 100 µg/mL.
Turning to `C=C(Cc1ccccc1)C(=O)c1cccs1`, the MIC against Candida albicans is > 100 µg/mL; in the test with Trichophyton benhamiae, 6.3 µg/mL (≈ 27.6 µM); in the test with Aspergillus fumigatus, 100 µg/mL (≈ 438 µM).
For `C=C(C)C(=O)c1ccco1` the same measures were 25 µg/mL (≈ 184 µM), 1.6 µg/mL (≈ 11.8 µM) and 25 µg/mL (≈ 184 µM).
As to `C=C(C(=O)c1ccc(Cl)cc1)n1ncc2ccccc2c1=O`, the minimal inhibitory concentration (MIC) turned out to be 0.8 µg/mL (≈ 2.57 µM) against Candida albicans, 1.6 µg/mL (≈ 5.15 µM) in the test on Trichophyton benhamiae and 6.3 µg/mL (≈ 20.3 µM) with Aspergillus fumigatus.
Regarding `C=C(C(=O)c1ccc(C(=O)OC)cc1)n1ccccc1=O`, the MIC in the test on Candida albicans is 3.1 µg/mL (≈ 10.9 µM); against Trichophyton benhamiae, 3.1 µg/mL (≈ 10.9 µM); in the test with Aspergillus fumigatus it was 50 µg/mL (≈ 177 µM).
With `C=C(Cn1cccn1)C(=O)c1ccc(-c2ccccc2)cc1`, the figures for the MIC with Candida albicans, in the test on Trichophyton benhamiae and in the test on Aspergillus fumigatus were 6.3 µg/mL (≈ 21.8 µM), 0.8 µg/mL (≈ 2.77 µM) and 12.5 µg/mL (≈ 43.4 µM), respectively.
Take `C=C(C(=O)c1ccc(Cl)cc1Cl)n1cccn1`: the minimum inhibitory concentration (MIC) was 0.8 µg/mL (≈ 2.99 µM) against Candida albicans, 1.6 µg/mL (≈ 5.99 µM) in the test on Trichophyton benhamiae and 25 µg/mL (≈ 93.6 µM) against Aspergillus fumigatus.
For `CC/C=C(\C(=O)c1ccc(Cl)cc1)n1ccccc1=O` the same measures were > 100 µg/mL, 25 µg/mL (≈ 86.9 µM) and > 100 µg/mL.
The corresponding values for `C=C(Cn1cncn1)C(=O)c1ccsc1` are 12.5 µg/mL (≈ 57 µM), 6.3 µg/mL (≈ 28.7 µM) and 100 µg/mL (≈ 456 µM).
For `C=C(C(=O)c1ccc(Cl)cc1)n1cc(C(=O)OC)ccc1=O` the same measures were 0.8 µg/mL (≈ 2.52 µM), 0.8 µg/mL (≈ 2.52 µM) and 3.1 µg/mL (≈ 9.76 µM).
With `COc1ccc(C(=O)C(CO)n2cncn2)cc1` (stereo not given), the minimum inhibitory concentration (MIC) stood at 3.1 µg/mL (≈ 12.5 µM) in the test on Candida albicans, 3.1 µg/mL (≈ 12.5 µM) with Trichophyton benhamiae and 100 µg/mL (≈ 404 µM) with Aspergillus fumigatus.
`C=C(C(=O)C(C)(C)C)n1cncn1`: the figures for the MIC with Candida albicans, against Trichophyton benhamiae and in the test on Aspergillus fumigatus were 0.4 µg/mL (≈ 2.23 µM), 6.3 µg/mL (≈ 35.2 µM) and 6.3 µg/mL (≈ 35.2 µM), respectively.
Consider `Clc1ccc(COC(Cn2ccnc2)c2ccc(Cl)cc2Cl)cc1` (stereo not given) [ECONAZOLE], for which the MIC against Candida albicans is 3.1 µg/mL (≈ 8.12 µM); against Trichophyton benhamiae, 0.1 µg/mL (≈ 0.262 µM); against Aspergillus fumigatus, 3.1 µg/mL (≈ 8.12 µM).
In the case of `O=C(/C(=C/c1ccc(F)cc1)n1ccccc1=O)c1ccc(Cl)cc1`, the MIC in the test on Candida albicans was > 100 µg/mL; with Trichophyton benhamiae, 12.5 µg/mL (≈ 35.3 µM); in the test on Aspergillus fumigatus, > 100 µg/mL.
As to `C=C(C(=O)N1CCOCC1)c1ccc(Cl)cc1Cl`, the MIC in the test on Candida albicans, against Trichophyton benhamiae and against Aspergillus fumigatus was > 100 µg/mL in each case.
As for `C=C(C(=O)c1ccccc1)n1cc(Cl)ccc1=O`, the figures for the MIC in the test on Candida albicans, in the test with Trichophyton benhamiae and in the test on Aspergillus fumigatus were 6.3 µg/mL (≈ 24.3 µM), 3.1 µg/mL (≈ 11.9 µM) and 25 µg/mL (≈ 96.3 µM), respectively.

Broadly, the MIC is the lowest concentration found to suppress growth. Higher therefore signals a less susceptible organism.
